Measured values pooled from the literature.
Each line is one published result; the experiments were not run side by side.
Target: Phosphatidylinositol 4-phosphate 5-kinase type-1 alpha (PIP5K1A, Homo sapiens, UniProt Q99755)

| SMILES | test | setting | measurement | value |
| --- | --- | --- | --- | --- |
| Cc1cnc(NC2CCOCC2)nc1-n1cnc(C(=O)NC(CN)c2cc(F)cc(Cl)c2)c1 (centres unmarked) | enzyme activity, inhibitor, radiometric | 1 µM | remaining activity | 100% |
| Nc1ncnc2occ(-c3ccc(NC(=O)Nc4cc(C(F)(F)F)ccc4F)cc3)c12 | enzyme activity, inhibitor | 20 µM | remaining activity | 60% |
| Cc1ccc(NC(=O)c2ccc(C)c(C(F)(F)F)c2)cc1C#Cc1nn(C2CCC(O)CC2)c2ncnc(N)c12 (centres unmarked) | cell-free assay, inhibitor | 10 µM | remaining signal | 102% |
| COc1cc(Cl)c(C(=O)N[C@@H](CN[C@H]2CC[C@@H](N)CC2)Cc2ccc(C#N)cc2)cc1-c1ccc(CN[C@H](C)c2ccc(C)cc2)o1 | enzyme activity, inhibitor | 1 µM | remaining activity | 106% |
| CS(=O)(=O)Nc1cccc(-c2csc(NC(=O)CSc3nc4nccnc4c(=O)n3CCc3ccccc3)n2)c1 | enzyme activity, inhibitor | 10 µM | inhibition | -1% |
| CCOCCn1cc(C(=O)Nc2ccc(-n3nc(-c4cccnc4)cc3C(F)(F)F)cn2)ccc1=O | cell-free assay, competition with immobilised ligand | 1 µM | remaining binding | 100% |
| Cc1ccc(C(=O)Nc2ccc(CN3CCN(C)CC3)c(C(F)(F)F)c2)cc1C#Cc1cnc2cccnn12 | enzyme activity, inhibitor | 23.5 nM | remaining activity | 79% |
| COCCOc1nc(-c2ccc(Cl)nc2)nc2c1CN(C(=O)c1ncn3ccccc13)CC2 | cell-free assay, competition with immobilised ligand | 0.1 µM | remaining binding | 100% |
| Cc1cc(NC(=O)c2cccc3cc(-c4cccc5[nH]nc(N)c45)ccc23)ccc1F | enzyme activity, inhibitor | 0.1 µM | activity vs control | 96% |
| O=C(CSc1nc2nccnc2c(=O)n1CCc1ccccc1)Nc1nccs1 | enzyme activity, inhibitor | 10 µM | inhibition | -2% |
| CN1CC(Oc2cnc(C#N)cc2-c2ccn3nc(NC(=O)C4CC4)cc3c2)C1 | enzyme activity, inhibitor | 1 µM | inhibition | 0% |
